Consider 16 molecules from ChEMBL document CHEMBL4257524, “Design and synthesis of conformationally constraint Dyrk1A inhibitors by creating an intramolecular H-bond involving a benzothiazole core” (Medchemcomm, 2018).

The term inhibition denotes the percentage by which the read-out fell short of the control. The pIC50 is −log10 of the IC50, conventionally taken in molar units. Broadly, the half-life is how long it takes for the measured level to halve.

pIC50: −log10 of the molar value.

The target in data set [1] is T1, Dual specificity tyrosine-phosphorylation-regulated kinase 1B (Homo sapiens, UniProt Q9Y463). As to the kind of experiment: Inhibition of full length recombinant human GST-tagged Dyrk1B expressed in baculovirus expression system at 0.5 uM using KKISGRLSPIMTEQ-NH2 peptide as substrate in presence of [gamma-32P]-ATP relative to control. The method, boiled down: (§1)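 Dyrk1B kinase assay with ATP at 15 μM. Single-point % inhibition measured at 0.5 μM, and IC50 determined. Values are means of at least two independent experiments, each run in duplicate, with standard deviation <10%.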
Target sequence in this assay (Q9Y463 whole entry, looked up): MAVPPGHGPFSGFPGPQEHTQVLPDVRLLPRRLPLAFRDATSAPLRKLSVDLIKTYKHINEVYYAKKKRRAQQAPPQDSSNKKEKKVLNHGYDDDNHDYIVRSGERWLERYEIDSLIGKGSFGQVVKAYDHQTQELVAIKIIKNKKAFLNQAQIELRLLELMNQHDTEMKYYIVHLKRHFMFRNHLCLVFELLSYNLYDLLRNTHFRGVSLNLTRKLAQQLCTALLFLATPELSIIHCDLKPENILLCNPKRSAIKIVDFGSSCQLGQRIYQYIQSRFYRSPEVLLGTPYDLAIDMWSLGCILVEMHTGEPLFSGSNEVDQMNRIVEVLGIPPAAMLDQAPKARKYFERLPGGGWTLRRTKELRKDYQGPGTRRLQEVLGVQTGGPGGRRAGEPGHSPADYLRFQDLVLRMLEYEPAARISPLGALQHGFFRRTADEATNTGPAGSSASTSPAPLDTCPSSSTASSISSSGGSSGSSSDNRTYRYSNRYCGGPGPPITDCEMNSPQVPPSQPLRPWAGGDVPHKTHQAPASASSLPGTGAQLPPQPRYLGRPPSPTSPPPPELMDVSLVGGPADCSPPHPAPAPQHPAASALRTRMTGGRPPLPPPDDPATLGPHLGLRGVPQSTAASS

The target in data set [2] is T1, Dual specificity tyrosine-phosphorylation-regulated kinase 1B. As to the kind of experiment: Inhibition of full length recombinant human GST-tagged Dyrk1B expressed in baculovirus expression system using KKISGRLSPIMTEQ-NH2 peptide as substrate in presence of [gamma-32P]-ATP. In a few lines:
as §1
Target sequence in this assay (Q9Y463 whole entry): as the sequence (Q9Y463 whole entry, looked up) above

The target of data set [3] is Cyclin-dependent kinase 5/CDK5 activator 1 (Homo sapiens) (UniProt Q00535+Q15078). As to the kind of experiment: Inhibition of full length recombinant human GST-tagged CDK5/His-tagged p25 expressed in baculovirus expression system at 5 uM relative to control. In a few lines: (§2)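 Kinase panel run at a single 5 μM inhibitor concentration with ATP at 100 μM. Activity expressed as % inhibition. Values are means of at least two duplicates.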

Data set [4] has as its target T2, Dual specificity tyrosine-phosphorylation-regulated kinase 1A (Homo sapiens, UniProt Q13627). As to the kind of experiment: Inhibition of recombinant human N-terminal His6-tagged Dyrk1A catalytic domain expressed in Escherichia coli BL21 (DE3) using KKISGRLSPIMTEQ-NH2 peptide as substrate in presence of [gamma-32P]-ATP.
The target of data set [5] is Myosin light chain kinase, smooth muscle (Homo sapiens) (UniProt Q15746). Kind of data set: Inhibition of full length recombinant human GST-tagged MLCK expressed in baculovirus expression system at 5 uM relative to control. The method, boiled down: as §2
In data set [6] the target is Serine/threonine-protein kinase pim-1 (Homo sapiens) (UniProt P11309). Kind of data set: Inhibition of full length recombinant human His-tagged PIM1 expressed in baculovirus expression system at 5 uM relative to control. The method, boiled down:
as §2

Data set [7] deals with Homeodomain-interacting protein kinase 1 (Homo sapiens) (UniProt Q86Z02). As to the kind of experiment: Inhibition of recombinant human GST-tagged HIPK1 expressed in baculovirus expression system at 5 uM relative to control. The method, boiled down:
as §2

Data set [8] has as its target T2, Dual specificity tyrosine-phosphorylation-regulated kinase 1A. Kind of data set: Inhibition of recombinant human N-terminal His6-tagged Dyrk1A catalytic domain expressed in Escherichia coli BL21 (DE3) at 5 uM using KKISGRLSPIMTEQ-NH2 peptide as substrate in presence of [gamma-32P]-ATP relative to control. In a few lines: as §2
Data set [9] in a line: Half life in human liver S9 fraction assessed as CYP450-mediated compound degradation at 0.3 uM after 15 to 60 mins by LC-MS/MS analysis. It counts as ADME, subcellular. In a few lines: (§3)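 Pooled human liver S9 fraction incubated with compound at 37 °C. Samples taken at 0, 15, 30 and 60 min, and parent compound quantified by MS. Half-life and parent compound remaining derived from these measurements.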

In data set [10] the target is T3, Dual specificity protein kinase CLK1 (Homo sapiens, UniProt P49759). As to the kind of experiment: Inhibition of recombinant GST-tagged human CLK1 expressed in Escherichia coli using RSRSRSRSR peptide as substrate in presence of [gamma-32P]-ATP. In a few lines: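 CLK1 IC50 determined in kinase assay with ATP at 15 μM.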
For data set [11], the species on record is Homo sapiens. As to the kind of experiment: Selectivity ratio of IC50 for full length recombinant human GST-tagged Dyrk1B to IC50 for recombinant human N-terminal His6-tagged Dyrk1A catalytic domain. In a few lines:
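Ratio of Dyrk1B IC50 to Dyrk1A IC50. Both IC50s determined with ATP at 15 μM, from means of at least two independent duplicate experiments.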

The target in data set [12] is T3, Dual specificity protein kinase CLK1. As to the kind of experiment: Inhibition of recombinant GST-tagged human CLK1 expressed in Escherichia coli at 5 uM using RSRSRSRSR peptide as substrate in presence of [gamma-32P]-ATP.
Data set [13] addresses T4, Serine/threonine-protein kinase haspin (Homo sapiens) (UniProt Q8TF76).
T4 sequence (whole entry): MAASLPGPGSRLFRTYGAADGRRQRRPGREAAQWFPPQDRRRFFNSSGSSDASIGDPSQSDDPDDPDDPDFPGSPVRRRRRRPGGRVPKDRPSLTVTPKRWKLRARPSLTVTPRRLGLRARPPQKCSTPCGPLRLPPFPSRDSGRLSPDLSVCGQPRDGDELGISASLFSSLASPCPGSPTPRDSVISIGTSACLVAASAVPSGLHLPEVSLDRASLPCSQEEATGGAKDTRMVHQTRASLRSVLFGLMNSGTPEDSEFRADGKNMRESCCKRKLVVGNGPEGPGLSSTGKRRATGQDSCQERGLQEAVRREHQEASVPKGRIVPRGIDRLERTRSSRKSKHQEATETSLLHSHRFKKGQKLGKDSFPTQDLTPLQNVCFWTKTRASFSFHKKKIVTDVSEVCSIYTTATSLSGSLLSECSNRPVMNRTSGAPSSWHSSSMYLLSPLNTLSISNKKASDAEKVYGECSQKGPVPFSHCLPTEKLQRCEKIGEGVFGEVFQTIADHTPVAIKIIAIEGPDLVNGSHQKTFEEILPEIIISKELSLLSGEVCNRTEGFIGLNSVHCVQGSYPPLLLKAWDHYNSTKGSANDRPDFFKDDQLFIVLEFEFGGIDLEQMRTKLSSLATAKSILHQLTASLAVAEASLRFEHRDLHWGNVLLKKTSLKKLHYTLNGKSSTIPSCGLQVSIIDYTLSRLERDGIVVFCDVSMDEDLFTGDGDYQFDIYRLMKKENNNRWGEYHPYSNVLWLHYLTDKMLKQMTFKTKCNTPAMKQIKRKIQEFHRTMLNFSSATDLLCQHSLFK
As to the kind of experiment: Inhibition of recombinant human N-terminal GST-tagged Haspin expressed in baculovirus expression system at 5 uM relative to control. In a few lines:
as §2

For data set [14], the target named is BDNF/NT-3 growth factors receptor (Homo sapiens) (UniProt Q16620). As to the kind of experiment: Inhibition of recombinant human His-tagged NTRK2 expressed in baculovirus expression system at 5 uM relative to control. The method, boiled down: as §2
For data set [15], the species on record is Homo sapiens. Kind of data set: Selectivity ratio of IC50 for recombinant GST-tagged human CLK1 to IC50 for recombinant human N-terminal His6-tagged Dyrk1A catalytic domain.
Data set [16] addresses Casein kinase I isoform delta (Homo sapiens) (UniProt P48730). As to the kind of experiment: Inhibition of full length recombinant human GST-tagged CK1delta expressed in baculovirus expression system at 5 uM relative to control. In a few lines: as §2
Data set [17] deals with T5, Serine/threonine-protein kinase 17A (Homo sapiens) (UniProt Q9UEE5).
T5 sequence (whole entry): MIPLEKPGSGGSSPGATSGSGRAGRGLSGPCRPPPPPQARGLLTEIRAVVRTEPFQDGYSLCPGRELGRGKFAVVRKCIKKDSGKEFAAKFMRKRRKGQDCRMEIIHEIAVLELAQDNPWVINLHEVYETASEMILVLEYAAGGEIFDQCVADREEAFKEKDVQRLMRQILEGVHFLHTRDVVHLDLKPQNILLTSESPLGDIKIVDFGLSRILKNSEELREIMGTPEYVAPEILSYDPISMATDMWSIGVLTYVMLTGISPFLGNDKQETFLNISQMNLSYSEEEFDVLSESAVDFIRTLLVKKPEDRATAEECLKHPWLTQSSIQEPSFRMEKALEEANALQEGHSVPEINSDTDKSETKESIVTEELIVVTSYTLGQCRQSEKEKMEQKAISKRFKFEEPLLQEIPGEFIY
Kind of data set: Inhibition of full length recombinant human GST-tagged STK17A expressed in baculovirus expression system at 5 uM relative to control. In a few lines:
as §2

Data set [18] concerns the target SRSF protein kinase 1 (Homo sapiens) (UniProt Q96SB4). Kind of data set: Inhibition of full length recombinant human His-tagged SRPK1 expressed in baculovirus expression system at 5 uM relative to control. In a few lines:
as §2

Data set [19] can be described thus: Drug metabolism in human liver S9 fraction assessed as CYP450-mediated metabolite formation by measuring parent compound remaining at 0.3 uM after 60 mins by LC-MS/MS analysis. It counts as ADME, subcellular. To be noted: s9, 1 h. The method, boiled down: as §3

Chain of Casein kinase I isoform delta (Homo sapiens) (P48730 whole entry, looked up, canonical isoform): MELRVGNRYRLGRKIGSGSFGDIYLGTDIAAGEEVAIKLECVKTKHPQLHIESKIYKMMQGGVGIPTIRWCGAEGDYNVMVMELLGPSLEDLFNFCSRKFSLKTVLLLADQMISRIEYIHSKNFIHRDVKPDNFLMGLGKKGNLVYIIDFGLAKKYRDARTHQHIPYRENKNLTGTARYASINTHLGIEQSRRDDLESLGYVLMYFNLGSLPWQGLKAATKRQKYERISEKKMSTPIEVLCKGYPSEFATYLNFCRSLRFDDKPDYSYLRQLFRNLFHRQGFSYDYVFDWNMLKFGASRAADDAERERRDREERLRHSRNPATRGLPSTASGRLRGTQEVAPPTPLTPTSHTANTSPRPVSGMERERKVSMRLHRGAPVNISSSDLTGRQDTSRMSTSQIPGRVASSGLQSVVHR
Chain of Serine/threonine-protein kinase pim-1 (Homo sapiens) (P11309 whole entry, looked up): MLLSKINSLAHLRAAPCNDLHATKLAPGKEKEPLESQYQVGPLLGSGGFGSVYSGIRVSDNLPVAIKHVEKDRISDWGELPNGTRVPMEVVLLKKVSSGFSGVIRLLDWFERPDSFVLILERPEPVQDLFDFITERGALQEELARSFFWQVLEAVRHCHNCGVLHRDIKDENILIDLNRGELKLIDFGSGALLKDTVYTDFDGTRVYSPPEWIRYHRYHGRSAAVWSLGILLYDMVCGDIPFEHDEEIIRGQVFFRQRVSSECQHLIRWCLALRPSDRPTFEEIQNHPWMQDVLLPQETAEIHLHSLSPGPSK
Chain of BDNF/NT-3 growth factors receptor (Homo sapiens) (Q16620 32-822 limits assumed): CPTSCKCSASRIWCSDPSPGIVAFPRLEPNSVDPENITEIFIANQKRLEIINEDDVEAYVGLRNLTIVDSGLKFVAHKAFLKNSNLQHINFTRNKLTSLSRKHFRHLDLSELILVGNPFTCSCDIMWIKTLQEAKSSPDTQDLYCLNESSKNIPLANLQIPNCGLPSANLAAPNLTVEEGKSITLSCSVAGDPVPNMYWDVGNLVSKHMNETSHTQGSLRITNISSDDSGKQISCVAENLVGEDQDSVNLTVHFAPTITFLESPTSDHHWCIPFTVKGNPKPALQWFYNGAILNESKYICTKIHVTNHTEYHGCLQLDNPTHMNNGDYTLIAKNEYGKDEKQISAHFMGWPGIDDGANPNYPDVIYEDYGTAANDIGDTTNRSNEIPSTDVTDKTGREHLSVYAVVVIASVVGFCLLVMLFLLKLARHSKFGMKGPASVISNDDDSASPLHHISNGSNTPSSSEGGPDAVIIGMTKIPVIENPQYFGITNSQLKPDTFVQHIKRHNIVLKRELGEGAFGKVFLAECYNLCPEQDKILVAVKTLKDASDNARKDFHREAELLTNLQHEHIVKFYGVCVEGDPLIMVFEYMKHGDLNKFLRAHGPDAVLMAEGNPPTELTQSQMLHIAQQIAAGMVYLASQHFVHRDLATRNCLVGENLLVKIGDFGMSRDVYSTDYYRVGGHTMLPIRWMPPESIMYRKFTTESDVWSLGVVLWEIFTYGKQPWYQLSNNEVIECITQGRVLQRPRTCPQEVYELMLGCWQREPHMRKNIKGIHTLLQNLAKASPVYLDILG
Chain of Myosin light chain kinase, smooth muscle (Homo sapiens) (Q15746 whole entry): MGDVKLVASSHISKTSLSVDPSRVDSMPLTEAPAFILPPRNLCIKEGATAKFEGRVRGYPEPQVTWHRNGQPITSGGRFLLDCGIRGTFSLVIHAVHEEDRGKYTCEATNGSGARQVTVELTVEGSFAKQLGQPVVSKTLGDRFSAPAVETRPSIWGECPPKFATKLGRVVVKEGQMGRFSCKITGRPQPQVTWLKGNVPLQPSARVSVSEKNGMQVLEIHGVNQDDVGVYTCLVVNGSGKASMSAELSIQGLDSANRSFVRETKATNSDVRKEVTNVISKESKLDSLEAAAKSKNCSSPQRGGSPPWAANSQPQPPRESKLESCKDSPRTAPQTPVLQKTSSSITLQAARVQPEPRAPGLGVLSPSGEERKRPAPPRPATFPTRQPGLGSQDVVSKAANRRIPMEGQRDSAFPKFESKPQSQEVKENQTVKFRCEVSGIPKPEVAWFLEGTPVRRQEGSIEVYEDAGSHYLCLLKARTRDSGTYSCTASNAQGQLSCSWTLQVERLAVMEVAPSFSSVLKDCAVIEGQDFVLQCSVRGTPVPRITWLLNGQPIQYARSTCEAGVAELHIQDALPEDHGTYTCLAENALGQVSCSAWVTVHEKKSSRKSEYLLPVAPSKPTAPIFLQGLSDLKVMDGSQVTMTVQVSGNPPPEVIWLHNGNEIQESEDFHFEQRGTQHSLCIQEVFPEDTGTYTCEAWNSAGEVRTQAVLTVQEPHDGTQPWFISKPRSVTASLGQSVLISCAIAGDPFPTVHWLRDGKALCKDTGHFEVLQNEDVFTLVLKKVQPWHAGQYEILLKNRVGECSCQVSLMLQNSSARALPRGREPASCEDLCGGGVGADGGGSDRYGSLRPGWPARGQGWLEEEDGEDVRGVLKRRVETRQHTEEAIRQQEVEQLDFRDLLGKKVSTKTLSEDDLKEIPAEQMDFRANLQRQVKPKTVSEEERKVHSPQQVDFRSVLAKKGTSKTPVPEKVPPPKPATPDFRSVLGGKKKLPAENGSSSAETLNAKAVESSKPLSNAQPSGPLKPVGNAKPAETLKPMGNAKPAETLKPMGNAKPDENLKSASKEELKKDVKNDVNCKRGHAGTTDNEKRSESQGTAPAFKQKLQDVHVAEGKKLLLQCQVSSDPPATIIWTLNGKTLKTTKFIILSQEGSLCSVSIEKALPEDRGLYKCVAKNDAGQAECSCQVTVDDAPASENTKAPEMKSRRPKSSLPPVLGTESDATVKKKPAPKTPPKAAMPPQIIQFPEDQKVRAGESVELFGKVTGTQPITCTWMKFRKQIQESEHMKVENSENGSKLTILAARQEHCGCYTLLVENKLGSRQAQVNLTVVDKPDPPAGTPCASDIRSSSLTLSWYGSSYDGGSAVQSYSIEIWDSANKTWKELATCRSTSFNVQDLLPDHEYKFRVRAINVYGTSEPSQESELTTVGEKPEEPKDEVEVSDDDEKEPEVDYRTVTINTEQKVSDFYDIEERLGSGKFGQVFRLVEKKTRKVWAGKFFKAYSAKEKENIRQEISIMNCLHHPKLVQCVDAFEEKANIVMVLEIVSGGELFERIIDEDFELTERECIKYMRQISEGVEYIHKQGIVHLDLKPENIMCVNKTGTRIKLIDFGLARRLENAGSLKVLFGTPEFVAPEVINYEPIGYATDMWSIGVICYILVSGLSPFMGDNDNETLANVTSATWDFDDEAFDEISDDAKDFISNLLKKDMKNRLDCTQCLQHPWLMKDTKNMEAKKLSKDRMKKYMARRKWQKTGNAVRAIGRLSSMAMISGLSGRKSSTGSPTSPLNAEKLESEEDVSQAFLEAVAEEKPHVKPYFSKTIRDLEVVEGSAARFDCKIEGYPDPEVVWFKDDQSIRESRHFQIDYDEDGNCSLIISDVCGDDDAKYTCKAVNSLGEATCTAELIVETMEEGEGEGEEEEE

Turning to `COc1cccc(CC(=O)Nc2nc3ccc(OC)cc3s2)c1`, the inhibition in data set [1] was 25%.

On to `CN1CCN(C(=O)c2ccc(NC(=O)Nc3nc4ccc(O)cc4s3)cc2)CC1`, for which the pIC50 in [2] is 5.82; in [4] it was 7.02; in [10] it was 6.14. Besides, the inhibition was found to be 2% in data set [3]; 45% in data set [5]; 29% in [6]; 50% in data set [7]; 21% in [1]; 85% in [8]. Further, the inhibition in data set [12] was determined as 72%; in data set [13], 1%; in data set [14] it was 13%; in [16], 9%; in [17], 39%; in data set [18], 5%. Besides, in data set [9], the half-life at 0.3 µM was over 60 min. The Ratio IC50 was 16 in the data set filed under Homo sapiens [11] and over 7 in the data set listed under Homo sapiens [15]. In data set [19], the Stability is 88%.

On to `COc1ccc2nc(NC(=O)Oc3ccccc3)sc2c1`, for which the inhibition in [1] came out at 0%.

Turning to `C[C@]12CC[C@H]3[C@@H](CCC4=CC(=O)CC[C@@]43C)[C@@H]1CC[C@@H]2O` [TESTOSTERONE], in data set [9], the half-life at 0.3 µM was determined as 9.6 min.

Regarding `COc1ccc2nc(NC(=O)Nc3ccccc3)sc2c1`, the inhibition in data set [1] is 0%.

`COc1ccc2nc(NC(=O)NCCCN3CCN(C)CC3)sc2c1`: the inhibition in data set [1] stood at 0%.

As for `COc1ccc2nc(NC(=O)Nc3ccc(C(=O)NCc4ccccc4)cc3)sc2c1`, the inhibition in data set [1] was found to be 0%.

As to `COc1ccc2nc(NC(=O)Nc3ccc(C(=O)N4CCN(C)CC4)cc3)sc2c1`, the inhibition in data set [1] was determined as 0%.

Take `O=C(Nc1cccc(O)c1)Nc1nc2ccc(O)cc2s1`: the pIC50 in data set [2] was 6.43; in data set [4] it was 6.87. Moreover, the inhibition in data set [1] was determined as 54.6%.

As to `O=C(Nc1nc2ccc(O)cc2s1)Oc1ccccc1`, in data set [1], the inhibition was 0%.

Turning to `O=C(Nc1ccccc1)Nc1nnc(-c2ccncc2)s1`, the inhibition in data set [1] was determined as 12%.

As for `O=C(Nc1ccccc1)Nc1nc2ccc(O)cc2s1`, the pIC50 in data set [2] was 6.15; in data set [4] it was 6.79. The inhibition in data set [1] stood at 43.6%.

Take `O=C(Nc1ccc(C(=O)NCc2ccccc2)cc1)Nc1nc2ccc(O)cc2s1`: the pIC50 in data set [2] is 6.89; in data set [4], 7.20. The inhibition in data set [1] worked out at 69%. For the same molecule, the half-life at 0.3 µM in data set [9] worked out at 33 min.

For `O=C(Cc1cccc(O)c1)Nc1nc2ccc(O)cc2s1`, the inhibition in [1] was 0%.

As to `COc1ccc2nc(NC(=O)Nc3ccc(C(=O)O)cc3)sc2c1`, the inhibition in [1] was found to be 0%.

In the case of `COc1ccc2nc(NC(=O)NCCN3CCOCC3)sc2c1`, in data set [1], the inhibition worked out at 0%.
